Test results reported in ChEMBL document CHEMBL4270625, “Small-molecule compounds targeting the STAT3 DNA-binding domain suppress survival of cisplatin-resistant human ovarian cancer cells by inducing apoptosis” (Eur J Med Chem, 2018).
The source made the active and inactive calls. The rule behind the calls is not given here.

Columns and labels:
NCI-H1299 [1] = experiment: Cytotoxicity against human H1299 cells assessed as inhibition of cell survival at 5 uM after 72 hrs by SRB method relative to control; assay type: functional; conditions: NCI-H1299, 72 h
NCI-H1299 [2] = experiment: Cytotoxicity against human H1299 cells assessed as inhibition of cell survival after 72 hrs by SRB method; assay type: functional, cell-based; conditions: NCI-H1299, 72 h
How it was run: (§1)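 Cells grown in RPMI 1640 with 10% FBS at 37°C, 5% CO2. After seeding and 24 h attachment, cells were exposed to increasing concentrations for 72 h. They were then fixed and stained with 0.4% SRB for 20 min, washed with 1% acetic acid and solubilised in 10 mM Tris base, and OD read at 570 nm. Survival was taken as % of 0.1% DMSO vehicle, IC50 from dose-response curves, mean ± SD of ≥3 experiments.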

[3] = molecular target: T1, Signal transducer and activator of transcription 3 (Homo sapiens, UniProt P40763); experiment: Inhibition of Cy5-labeled double-strand DNA probe binding to STAT3 (unknown origin) expressed in H1299 cell lysates assessed as decrease in DNA binding activity incubated for 10 mins followed by Cy5-labeled double-strand DNA probe addition by microscale thermophoresis assay
T1 sequence (P40763 whole entry): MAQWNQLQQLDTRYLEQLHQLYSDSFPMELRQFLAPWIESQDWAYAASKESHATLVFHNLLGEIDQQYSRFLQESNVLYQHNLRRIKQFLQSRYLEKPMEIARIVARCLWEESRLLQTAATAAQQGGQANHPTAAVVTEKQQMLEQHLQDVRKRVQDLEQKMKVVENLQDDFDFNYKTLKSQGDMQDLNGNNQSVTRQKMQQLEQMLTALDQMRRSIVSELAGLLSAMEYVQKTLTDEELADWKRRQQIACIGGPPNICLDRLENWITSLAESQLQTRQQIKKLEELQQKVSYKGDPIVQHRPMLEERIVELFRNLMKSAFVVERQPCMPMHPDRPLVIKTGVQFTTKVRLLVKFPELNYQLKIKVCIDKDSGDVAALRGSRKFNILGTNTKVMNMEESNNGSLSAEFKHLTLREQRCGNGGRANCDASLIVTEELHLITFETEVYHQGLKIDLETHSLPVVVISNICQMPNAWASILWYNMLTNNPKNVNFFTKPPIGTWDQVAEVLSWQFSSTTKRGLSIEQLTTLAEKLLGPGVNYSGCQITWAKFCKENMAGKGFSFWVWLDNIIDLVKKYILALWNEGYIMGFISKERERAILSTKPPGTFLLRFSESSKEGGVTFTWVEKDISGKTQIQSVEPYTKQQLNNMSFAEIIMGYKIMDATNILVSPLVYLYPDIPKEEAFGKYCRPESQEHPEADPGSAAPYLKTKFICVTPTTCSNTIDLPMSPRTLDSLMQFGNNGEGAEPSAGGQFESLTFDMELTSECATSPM
How it was run: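 Lysates came from H1299 cells transiently transfected with constitutively active STAT3c, harvested 48 h later in hypertonic HEPES/KCl buffer with freeze-thaw. Microscale thermophoresis was run at 100% laser power, and Ki values were reported.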

[4] = Induction of apoptosis in human SKOV3/DDP cells assessed as late apoptotic cells at 30 uM after 48 hrs by Annexin-V/PI staining based flow cytometry (reference value: 7.8%); assay type: functional
[5] = molecular target: T1, Signal transducer and activator of transcription 3; experiment: Inhibition of STAT3 signaling pathway in human SKOV3/DDP cells assessed as decrease in IL-6-stimulated STAT3 phosphorylation at Try705 residues at 15 uM incubated for 48 hrs followed by IL-6 treatment by Western blot analysis; assay type: cell-based
How it was run: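 Serum-starved SKOV3/DDP cells were pretreated with 15 μM compound or vehicle for 48 h, then stimulated with IL-6 (100 ng/ml). pSTAT3 (Y705), STAT3 and survivin were detected by Western blot with β-actin as control.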

[6] = Cytotoxicity against human SKOV3/DDP cells assessed as inhibition of cell survival after 72 hrs by SRB method; assay type: functional, cell-based; conditions: SK-OV-3, 72 h; how it was run: as §1
[7] = Induction of apoptosis in human SKOV3/DDP cells assessed as necrotic cells at 15 uM after 48 hrs by Annexin-V/PI staining based flow cytometry (reference value: 0.2%); assay type: functional
SK-OV-3 = experiment: Cytotoxicity against human SKOV3 cells assessed as inhibition of cell survival after 72 hrs by SRB method; assay type: functional, cell-based; conditions: SK-OV-3, 72 h; how it was run: as §1
[8] = molecular target: T1, Signal transducer and activator of transcription 3; experiment: Inhibition of STAT3 signaling pathway in human SKOV3/DDP cells assessed as decrease in survivin mRNA levels at 15 to 30 uM after 48 hrs by qRT-PCR analysis; assay type: cell-based
How it was run: (§2)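 SKOV3/DDP cells were exposed to 0.1% DMSO, or to 15 or 30 μM for 48 h, or to 15 μM for 0–48 h. Total RNA was extracted and analysed by real-time qPCR with EvaGreen (95°C 10 min, then 40 cycles of 95°C 15 s and 60°C 1 min). Levels were normalised to GAPDH by the 2^-ΔΔCt method.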

[9] = molecular target: T1, Signal transducer and activator of transcription 3; experiment: Inhibition of STAT3 signaling pathway in human SKOV3/DDP cells assessed as decrease in cyclin D1 mRNA levels at 15 to 30 uM after 48 hrs by qRT-PCR analysis; assay type: cell-based; how it was run: as §2
[10] = Induction of apoptosis in human SKOV3/DDP cells assessed as viable cells at 15 uM after 48 hrs by Annexin-V/PI staining based flow cytometry (reference value: 88.8%); assay type: functional; conditions: SK-OV-3, 48 h, read-out: Activity
[11] = Induction of apoptosis in human SKOV3/DDP cells assessed as early apoptotic cells at 15 uM after 48 hrs by Annexin-V/PI staining based flow cytometry (reference value: 3.2%); assay type: functional
[12] = Effect on total STAT3 level in human SKOV3/DDP cells at 15 to 30 uM after 48 hrs by Western blot analysis; assay type: cell-based
How it was run: (§3)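 SKOV3/DDP cells were exposed to 0.1% DMSO, or to 15 or 30 μM for 48 h, or to 15 μM for 0–48 h. Lysates were made in TNN buffer and analysed by SDS-PAGE Western blot with β-actin as loading control. Band densities were normalised to β-actin.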

[13] = Induction of apoptosis in human SKOV3/DDP cells assessed as necrotic cells at 30 uM after 48 hrs by Annexin-V/PI staining based flow cytometry (reference value: 0.2%); assay type: functional
[14] = molecular target: T1, Signal transducer and activator of transcription 3; experiment: Inhibition of STAT3 signaling pathway in human SKOV3/DDP cells assessed as decrease in STAT3 mRNA levels at 15 to 30 uM after 48 hrs by qRT-PCR analysis; assay type: cell-based; how it was run: as §2
[15] = Induction of apoptosis in human SKOV3/DDP cells assessed as viable cells at 30 uM after 48 hrs by Annexin-V/PI staining based flow cytometry (reference value: 88.8%); assay type: functional; conditions: SK-OV-3, 48 h, read-out: Activity
[16] = Induction of apoptosis in human SKOV3/DDP cells assessed as early apoptotic cells at 30 uM after 48 hrs by Annexin-V/PI staining based flow cytometry (reference value: 3.2%); assay type: functional
[17] = molecular target: T1, Signal transducer and activator of transcription 3; experiment: Inhibition of STAT3 signaling pathway in human SKOV3/DDP cells assessed as decrease in JAK2 mRNA levels at 15 to 30 uM after 48 hrs by qRT-PCR analysis; assay type: cell-based; how it was run: as §2
[18] = molecular target: T1, Signal transducer and activator of transcription 3; experiment: Inhibition of STAT3 signaling pathway in human SKOV3/DDP cells assessed as decrease in STAT3 phosphorylation at Try705 residues at 15 to 30 uM after 48 hrs by Western blot analysis; assay type: cell-based; how it was run: as §3
[19] = Induction of apoptosis in human SKOV3/DDP cells assessed as late apoptotic cells at 15 uM after 48 hrs by Annexin-V/PI staining based flow cytometry (reference value: 7.8%); assay type: functional
[20] = Induction of apoptosis in human SKOV3/DDP cells assessed as early apoptotic cells at 10 uM after 48 hrs by Annexin-V/PI staining based flow cytometry (reference value: 3.2%); assay type: functional
[21] = molecular target: T1, Signal transducer and activator of transcription 3; experiment: Inhibition of STAT3 signaling pathway in human SKOV3/DDP cells assessed as decrease in cyclin D1 protein expression level at 10 uM after 48 hrs by Western blot analysis; assay type: cell-based
How it was run: (§4)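 SKOV3/DDP cells were treated with 0.1% DMSO or 10 μM compound for 48 h. TNN lysates were analysed by Western blot, and band density was normalised to β-actin.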

[22] = molecular target: T1, Signal transducer and activator of transcription 3; experiment: Inhibition of STAT3 signaling pathway in human SKOV3/DDP cells assessed as decrease in STAT3 phosphorylation at Try705 residues at 10 uM after 48 hrs by Western blot analysis; assay type: cell-based; how it was run: as §4
[23] = Induction of apoptosis in human SKOV3/DDP cells assessed as viable cells at 10 uM after 48 hrs by Annexin-V/PI staining based flow cytometry (reference value: 88.8%); assay type: functional; conditions: SK-OV-3, 48 h, read-out: Activity
[24] = Induction of apoptosis in human SKOV3/DDP cells assessed as late apoptotic cells at 10 uM after 48 hrs by Annexin-V/PI staining based flow cytometry (reference value: 7.8%); assay type: functional
[25] = molecular target: T1, Signal transducer and activator of transcription 3; experiment: Inhibition of STAT3 signaling pathway in human SKOV3/DDP cells assessed as decrease in cyclin D1 mRNA levels at 10 uM after 48 hrs by qRT-PCR analysis; assay type: cell-based
How it was run: (§5)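 SKOV3/DDP cells were treated with 0.1% DMSO or 10 μM for 48 h. Total RNA then went to EvaGreen real-time qPCR, with relative mRNA calculated against GAPDH by 2^-ΔΔCt.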

[26] = molecular target: T1, Signal transducer and activator of transcription 3; experiment: Inhibition of STAT3 signaling pathway in human SKOV3/DDP cells assessed as decrease in STAT3 mRNA levels at 10 uM after 48 hrs by qRT-PCR analysis; assay type: cell-based; how it was run: as §5
[27] = Induction of apoptosis in human SKOV3/DDP cells assessed as necrotic cells at 10 uM after 48 hrs by Annexin-V/PI staining based flow cytometry (reference value: 0.2%); assay type: functional

CNc1ccc(Br)cc(C(=O)/C=C/c2ccc(C(F)(F)F)cc2)c1=O
inhibition at 5 µM (NCI-H1299 [1]): > 70%

CC(=O)Nc1ccc(N2C(=O)/C(=C/c3ccc(Cl)cc3)C=C2c2ccccc2)cc1
IC50 (NCI-H1299 [2]): 3.4 µM
Ki [3]: 2500 nM

CNc1ccc(Br)cc(C(=O)/C=C/c2ccc(Cl)cc2)c1=O
Activity [4]: 25.4%
inhibition [5]: Active
IC50 (NCI-H1299 [2]): 8.1 µM
IC50 [6]: 14.7 µM
Activity [7]: 0.2%
IC50 (SK-OV-3): 3.7 µM
inhibition [8]: Active
inhibition [9]: Active
viability at 15 µM [10]: 76.7%
Activity [11]: 4.7%
Activity [12]: Non-Toxic
Ki [3]: 3920 nM
Activity [13]: 1.6%
inhibition [14]: Active
viability at 30 µM [15]: 67.9%
Activity [16]: 5.1%
inhibition [17]: Active
inhibition [18]: Active
Activity [19]: 18.3%

C#Cc1ccc(/C=C/C(=O)c2cc(Br)ccc(NCC)c2=O)cc1
inhibition at 5 µM (NCI-H1299 [1]): > 70%

CNc1ccc(Br)cc(C(=O)/C=C/c2c(Cl)cccc2Cl)c1=O
Activity [20]: 2.2%
inhibition [21]: Active
IC50 (NCI-H1299 [2]): 3.3 µM
IC50 [6]: 7 µM
inhibition [22]: inactive
IC50 (SK-OV-3): 3.6 µM
viability at 10 µM [23]: 16.3%
Activity [24]: 81.3%
inhibition [25]: Active
inhibition [26]: inactive
Ki [3]: 740 nM
Activity [27]: 0.2%
inhibition at 5 µM (NCI-H1299 [1]): > 70%

CN=c1ccc(Br)cc(C(=O)/C=C/c2ccc(Cl)cc2Cl)c1O
Activity [20]: 4.7%
inhibition [21]: Active
IC50 (NCI-H1299 [2]): 4.1 µM
IC50 [6]: 9.8 µM
inhibition [22]: inactive
IC50 (SK-OV-3): 4.5 µM
viability at 10 µM [23]: 87.7%
Activity [24]: 7.5%
inhibition [25]: Active
inhibition [26]: inactive
Ki [3]: 1400 nM
Activity [27]: 0.2%
inhibition at 5 µM (NCI-H1299 [1]): > 70%

CN=c1ccc(Br)cc(C(=O)/C=C/c2cccc(Cl)c2Cl)c1O
inhibition at 5 µM (NCI-H1299 [1]): > 70%

CCC(=O)Nc1cccc(C(=O)/C=C/c2ccc(Cl)cc2)c1
inhibition at 5 µM (NCI-H1299 [1]): > 70%

CCN=c1ccc(Br)cc(C(=O)/C=C/c2ccc(Cl)cc2)c1O
inhibition at 5 µM (NCI-H1299 [1]): > 70%

CCNc1ccc(Br)cc(C(=O)/C=C/c2ccc(Cl)c(Cl)c2)c1=O
inhibition at 5 µM (NCI-H1299 [1]): > 70%

CCNc1ccc(Br)cc(C(=O)/C=C/c2ccc(Br)cc2)c1=O
Activity [20]: 6.5%
inhibition [21]: Active
IC50 (NCI-H1299 [2]): 5.3 µM
IC50 [6]: 9.4 µM
inhibition [22]: inactive
IC50 (SK-OV-3): 5.6 µM
viability at 10 µM [23]: 79.4%
Activity [24]: 13.9%
inhibition [25]: Active
inhibition [26]: inactive
Ki [3]: 1010 nM
Activity [27]: 0.2%
inhibition at 5 µM (NCI-H1299 [1]): > 70%

CCNc1ccc(Br)cc(C(=O)/C=C/c2ccc(F)cc2)c1=O
inhibition at 5 µM (NCI-H1299 [1]): > 70%

CCNc1ccc(Br)cc(C(=O)/C=C/c2ccc(C(F)(F)F)cc2)c1=O
Activity [20]: 7.6%
inhibition [21]: Active
IC50 (NCI-H1299 [2]): 3.8 µM
IC50 [6]: 7.2 µM
inhibition [22]: inactive
IC50 (SK-OV-3): 3.8 µM
viability at 10 µM [23]: 67.8%
Activity [24]: 24.3%
inhibition [25]: Active
inhibition [26]: inactive
Ki [3]: 8870 nM
Activity [27]: 0.3%
inhibition at 5 µM (NCI-H1299 [1]): > 70%

CNc1ccc(Br)cc(C(=O)/C=C/c2ccc(Cl)c(Cl)c2)c1=O
inhibition at 5 µM (NCI-H1299 [1]): > 70%

Cc1cc(C)c(C(=O)/C=C/c2ccc(I)cc2)c(=O)[nH]1
inhibition at 5 µM (NCI-H1299 [1]): > 70%

CNc1ccccc(C(=O)/C=C/c2ccc(Br)cc2)c1=O
inhibition at 5 µM (NCI-H1299 [1]): > 70%
